This note sets out measurements from ChEMBL document CHEMBL1649115, “Enhanced susceptibility to antifungal oligopeptides in yeast strains overexpressing ABC multidrug efflux pumps” (Antimicrob Agents Chemother, 2008).

The subject of series [1] is Saccharomyces cerevisiae. Kind of series: Drug uptake in Saccharomyces cerevisiae ADCDR2 expressing Candida albicans CDR2 efflux pump at 200 uM pretreated for 10 mins measured after 60 mins by fluorescamine staining. It is filed as ADME, organism-based. To be noted: in vivo, 1 h.
Series [2] has as its system Saccharomyces cerevisiae. Kind of series: Drug uptake in Saccharomyces cerevisiae AD12345678 at 200 uM pretreated for 10 mins measured after 60 mins by fluorescamine staining. It is filed as ADME, organism-based. The conditions noted are these: in vivo, 1 h.
Series [3] relates to Saccharomyces cerevisiae. The series can be described thus: Drug uptake in Saccharomyces cerevisiae ADCDR1 at 200 uM pretreated for 10 mins measured after 60 mins by fluorescamine staining in presence of fluconazole. Format: ADME, organism-based. The conditions noted are these: in vivo, 1 h.
Series [4] concerns Saccharomyces cerevisiae. Kind of series: Prodrug stability in Saccharomyces cerevisiae ADMDR1 expressing Candida albicans MDR1 efflux pump assessed as compound cleavage rate measured per mg of protein. Format: ADME, organism-based. The conditions noted are these: in vivo.
The subject of series [5] is Saccharomyces cerevisiae. Kind of series: Drug uptake in Saccharomyces cerevisiae ADCDR2 at 200 uM pretreated for 10 mins measured after 60 mins by fluorescamine staining in presence of fluconazole. Format: ADME, organism-based. To be noted: in vivo, 1 h.
The test system of series [6] is Saccharomyces cerevisiae. The series can be described thus: Prodrug stability in Saccharomyces cerevisiae ADCDR2 expressing Candida albicans CDR2 efflux pump assessed as compound cleavage rate measured per mg of protein. It is filed as ADME, organism-based. To be noted: in vivo.
For series [7], the system named is Saccharomyces cerevisiae. Kind of series: Drug uptake in Saccharomyces cerevisiae AD12345678 at 200 uM pretreated for 10 mins measured after 60 mins by fluorescamine staining in presence of fluconazole. It is filed as ADME, organism-based. To be noted: in vivo, 1 h.
Series [8] deals with Candida albicans. Kind of series: Prodrug stability in fluconazole sensitive Candida albicans isolate B3 assessed as compound cleavage rate measured per mg of protein. It is filed as ADME, organism-based. The conditions noted are these: in vivo.
Series [9] has as its system Saccharomyces cerevisiae. The series can be described thus: Drug uptake in Saccharomyces cerevisiae ADMDR1 at 50 uM pretreated for 10 mins measured after 60 mins by fluorescamine staining in presence of fluconazole. The conditions noted are these: in vivo, 1 h.
Series [10] has as its system Saccharomyces cerevisiae. Kind of series: Prodrug stability in Saccharomyces cerevisiae AD12345678 assessed as compound cleavage rate measured per mg of protein. Format: ADME, organism-based. To be noted: in vivo.
Series [11] deals with Saccharomyces cerevisiae. Kind of series: Drug uptake in Saccharomyces cerevisiae ADCDR1 expressing Candida albicans CDR1 efflux pump at 200 uM pretreated for 10 mins measured after 60 mins by fluorescamine staining. It is filed as ADME, organism-based. To be noted: in vivo, 1 h.
Series [12] deals with Candida albicans. Kind of series: Prodrug stability in wild type Candida albicans 10261 assessed as compound cleavage rate measured per mg of protein. Format: ADME, organism-based. To be noted: in vivo.
Series [13] relates to Saccharomyces cerevisiae. The series can be described thus: Prodrug stability in wild type Saccharomyces cerevisiae ATCC 9763 assessed as compound cleavage rate measured per mg of protein. Format: ADME, organism-based. To be noted: in vivo.
Series [14] deals with Candida albicans. The series can be described thus: Prodrug stability in fluconazole sensitive Candida albicans isolate Gu4 assessed as compound cleavage rate measured per mg of protein. It is filed as ADME, organism-based. To be noted: in vivo. The method in brief: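 Oligopeptides were incubated with cell extracts of the yeast cells, and their hydrolytic enzymes cleaved them. The amino acids released were quantified by the Cd-ninhydrin method.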

In series [15] the test system is Saccharomyces cerevisiae. Kind of series: Prodrug stability in Saccharomyces cerevisiae ADCDR1 expressing Candida albicans CDR1 efflux pump assessed as compound cleavage rate measured per mg of protein. Format: ADME, organism-based. To be noted: in vivo.
Series [16] relates to Saccharomyces cerevisiae. Kind of series: Drug uptake in Saccharomyces cerevisiae ADMDR1 expressing Candida albicans MDR1 efflux pump at 200 uM pretreated for 10 mins measured after 60 mins by fluorescamine staining. It is filed as ADME, organism-based. The conditions noted are these: in vivo, 1 h.
For series [17], the system named is Saccharomyces cerevisiae. The series can be described thus: Antifungal activity against wild type Saccharomyces cerevisiae ATCC 9763 in YNPG medium containing 1 mg/ml […] after 24 hrs by microdilution method. The conditions noted are these: ATCC 9763, 24 h. It is filed as functional. A general note: In broth dilution the organism is exposed to a series of concentrations in liquid medium.

Series [18] concerns Candida albicans. The series can be described thus: Antifungal activity against fluconazole resistant Candida albicans isolate B4 overexpressing MDR1 in RPMI-1640 buffered medium after 24 hrs by microdilution method. It is filed as functional. To be noted: Candida albicans, isolate B4, 24 h; read-out: MIC. The method in brief:
(§1)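 C. albicans cells were grown in 2% glucose, 1% yeast extract, 1% Bacto peptone medium before testing. […] CARE-2 fingerprinting confirmed that each pair is a single strain.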

Series [19] relates to Saccharomyces cerevisiae. The series can be described thus: Antifungal activity against Saccharomyces cerevisiae ADMDR1 expressing Candida albicans MDR1 efflux pump in YNPG medium containing 1 mg/ml […] after 24 hrs by microdilution method. It is filed as functional. The conditions noted are these: ADMDR1, 24 h.
Series [20] concerns Candida albicans. The series can be described thus: Antifungal activity against fluconazole resistant Candida albicans isolate Gu5 overexpressing CDR1 and CDR2 in RPMI-1640 buffered medium after 24 hrs by microdilution method. To be noted: isolate Gu5, 24 h. It is filed as functional. A digest of the protocol:
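C. albicans cells were grown in 2% glucose, 1% yeast extract, 1% Bacto peptone medium before testing. CARE-2 fingerprinting confirmed that each pair is a single strain.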

For series [21], the system named is Candida albicans. Kind of series: Antifungal activity against fluconazole sensitive Candida albicans isolate Gu4 in RPMI-1640 buffered medium after 24 hrs by microdilution method. The conditions noted are these: Candida albicans, isolate Gu4, 24 h; read-out: MIC. Format: functional. The method in brief:
as §1

The subject of series [22] is Saccharomyces cerevisiae. Kind of series: Antifungal activity against Saccharomyces cerevisiae ADCDR1 expressing Candida albicans CDR1 efflux pump in YNPG medium containing 1 mg/ml […] after 24 hrs by microdilution method. Format: functional. The conditions noted are these: ADCDR1, 24 h.
Series [23] concerns Candida albicans. Kind of series: Antifungal activity against wild type Candida albicans 10261 in RPMI-1640 buffered medium after 24 hrs by microdilution method. Format: functional. To be noted: Candida albicans, 10261, 24 h; read-out: MIC. The method in brief: as §1
Series [24] deals with Saccharomyces cerevisiae. Kind of series: Antifungal activity against Saccharomyces cerevisiae AD12345678 in YNPG medium containing 1 mg/ml […] after 24 hrs by microdilution method. It is filed as functional. To be noted: AD12345678, 24 h.
Series [25] deals with Saccharomyces cerevisiae. Kind of series: Antifungal activity against Saccharomyces cerevisiae ADCDR2 expressing Candida albicans CDR2 efflux pump in YNPG medium containing 1 mg/ml […] after 24 hrs by microdilution method. Format: functional. The conditions noted are these: ADCDR2, 24 h.
For series [26], the system named is Candida albicans. The series can be described thus: Antifungal activity against fluconazole sensitive Candida albicans isolate B3 in RPMI-1640 buffered medium after 24 hrs by microdilution method. It is filed as functional. The conditions noted are these: Candida albicans, isolate B3, 24 h; read-out: MIC. A digest of the protocol: as §1
Series [27] relates to Saccharomyces cerevisiae. The series can be described thus: Antifungal activity against Saccharomyces cerevisiae ADMDR1 expressing Candida albicans MDR1 efflux pump in YNPG-proline medium after 24 hrs by microdilution method. Format: functional. The conditions noted are these: ADMDR1, 24 h.
Series [28] deals with Saccharomyces cerevisiae. The series can be described thus: Antifungal activity against Saccharomyces cerevisiae ADCDR1 expressing Candida albicans CDR1 efflux pump in YNPG-proline medium after 24 hrs by microdilution method. Format: functional. To be noted: ADCDR1, 24 h.
For series [29], the system named is Saccharomyces cerevisiae. The series can be described thus: Antifungal activity against Saccharomyces cerevisiae AD12345678 in YNPG-proline medium after 24 hrs by microdilution method. Format: functional. To be noted: AD12345678, 24 h.
Series [30] has as its system Saccharomyces cerevisiae. Kind of series: Antifungal activity against wild type Saccharomyces cerevisiae ATCC 9763 in YNPG-proline medium after 24 hrs by microdilution method. It is filed as functional. To be noted: ATCC 9763, 24 h.
Series [31] deals with Saccharomyces cerevisiae. Kind of series: Antifungal activity against Saccharomyces cerevisiae ADCDR2 expressing Candida albicans CDR2 efflux pump in YNPG-proline medium after 24 hrs by microdilution method. Format: functional. The conditions noted are these: ADCDR2, 24 h.

Each structure is given as a SMILES string. Converted amounts (≈) assume the structure as drawn. Non-standard residues stand in square brackets, D forms with d. Residues, ends and D or L forms follow the SMILES beside them. Phe(3-F) = N[C@@H](Cc1cccc(F)c1)C(=O)O

In the case of `CC(C)C[C@H](NC(=O)[C@@H](N)COCCN)C(=O)NCC(=O)O`, the Drug uptake amounted to 1.31 nmol/min/mg in the series with Saccharomyces cerevisiae [1]; 0.69 nmol/min/mg in the series on Saccharomyces cerevisiae [2]; 1.32 nmol/min/mg in the series on Saccharomyces cerevisiae [3]; 1.26 nmol/min/mg in the series with Saccharomyces cerevisiae [5]; 0.7 nmol/min/mg in the series with Saccharomyces cerevisiae [7]; 0.85 nmol/min/mg with Saccharomyces cerevisiae [9]. In addition, the results for the Drug uptake in the series on Saccharomyces cerevisiae [11] and in the series with Saccharomyces cerevisiae [16] were 1.42 nmol/min/mg and 0.87 nmol/min/mg, respectively. In addition, the Stability came out at 14 nmol/min in the series on Saccharomyces cerevisiae [4]; 14 nmol/min in the series on Saccharomyces cerevisiae [6]; 20 nmol/min in the series on Candida albicans [8]; 14 nmol/min with Saccharomyces cerevisiae [10]; 20 nmol/min with Candida albicans [12]; 14 nmol/min in the series on Saccharomyces cerevisiae [13]. In addition, the Stability came to 20 nmol/min with Candida albicans [14] and 14 nmol/min with Saccharomyces cerevisiae [15].
As for `NC(CC(=O)NO)C(=O)O` (centres undefined), the MIC against Saccharomyces cerevisiae [17] stood at 256 µg/mL (≈ 1730 µM); in the series with Candida albicans [18] it was 256 µg/mL (≈ 1730 µM); against Saccharomyces cerevisiae [19], 128 µg/mL (≈ 864 µM); in the series with Candida albicans [20], 128 µg/mL (≈ 864 µM); in the series with Candida albicans [21] it was 256 µg/mL (≈ 1730 µM); against Saccharomyces cerevisiae [22], 64 µg/mL (≈ 432 µM). The MIC in the series on Candida albicans [23] was determined as 256 µg/mL (≈ 1730 µM); against Saccharomyces cerevisiae [24] it was 256 µg/mL (≈ 1730 µM); in the series with Saccharomyces cerevisiae [25], 64 µg/mL (≈ 432 µM); in the series with Candida albicans [26], 256 µg/mL (≈ 1730 µM). Also, the Drug uptake in the series with Saccharomyces cerevisiae [1] amounted to 1.69 nmol/min/mg; in the series with Saccharomyces cerevisiae [2] it was 1.54 nmol/min/mg; with Saccharomyces cerevisiae [11], 2.25 nmol/min/mg; in the series with Saccharomyces cerevisiae [16], 1.25 nmol/min/mg.
In the case of `C[C@H](N)C(=O)N[C@@H](C)C(=O)O` (H-Ala-Ala-OH), the Drug uptake was determined as 4.08 nmol/min/mg in the series on Saccharomyces cerevisiae [1]; 2.58 nmol/min/mg in the series with Saccharomyces cerevisiae [2]; 4.2 nmol/min/mg in the series with Saccharomyces cerevisiae [3]; 3.94 nmol/min/mg in the series on Saccharomyces cerevisiae [5]; 2.55 nmol/min/mg in the series with Saccharomyces cerevisiae [7]; 2.61 nmol/min/mg with Saccharomyces cerevisiae [9]. Also, the Drug uptake in the series with Saccharomyces cerevisiae [11] is 4.46 nmol/min/mg; in the series with Saccharomyces cerevisiae [16], 2.59 nmol/min/mg.
Take `CC(C)C[C@H](N)C(=O)N[C@@H](Cc1cccc(F)c1)C(=O)O` (H-Leu-[Phe(3-F)]-OH): the MIC was 64 µg/mL (≈ 216 µM) with Candida albicans [18]; 256 µg/mL (≈ 864 µM) in the series with Saccharomyces cerevisiae [27]; 8 µg/mL (≈ 27 µM) against Saccharomyces cerevisiae [28]; 8 µg/mL (≈ 27 µM) against Candida albicans [20]; 256 µg/mL (≈ 864 µM) against Saccharomyces cerevisiae [29]; 128 µg/mL (≈ 432 µM) with Candida albicans [21]. In addition, the MIC with Candida albicans [23] was found to be 64 µg/mL (≈ 216 µM); with Saccharomyces cerevisiae [30], 256 µg/mL (≈ 864 µM); with Saccharomyces cerevisiae [31] it was 4 µg/mL (≈ 13.5 µM); with Candida albicans [26], 64 µg/mL (≈ 216 µM). Moreover, the Drug uptake in the series with Saccharomyces cerevisiae [1] stood at 2.37 nmol/min/mg; in the series on Saccharomyces cerevisiae [2] it was 0.79 nmol/min/mg; in the series with Saccharomyces cerevisiae [3], 1.82 nmol/min/mg; in the series on Saccharomyces cerevisiae [5], 2.23 nmol/min/mg; in the series with Saccharomyces cerevisiae [7] it was 0.79 nmol/min/mg; with Saccharomyces cerevisiae [9] it was 0.87 nmol/min/mg. The Drug uptake in the series on Saccharomyces cerevisiae [11] is 1.95 nmol/min/mg; in the series on Saccharomyces cerevisiae [16], 0.84 nmol/min/mg. The Stability was found to be 14 nmol/min in the series with Saccharomyces cerevisiae [4]; 14 nmol/min in the series on Saccharomyces cerevisiae [6]; 20 nmol/min in the series on Candida albicans [8]; 14 nmol/min in the series on Saccharomyces cerevisiae [10]; 20 nmol/min in the series with Candida albicans [12]; 14 nmol/min in the series with Saccharomyces cerevisiae [13]. The results for the Stability in the series on Candida albicans [14] and in the series with Saccharomyces cerevisiae [15] were 20 nmol/min and 14 nmol/min, respectively.

The MIC is the lowest concentration that inhibits growth of the organism.
